Screening data as filed in PubChem BioAssay.
Shown are actives, neighbours in structure and some others; about 3.3% of the full set was active somewhere.
E-sel inducer – E-selectin induction in HUVECs, primary screen, imaging, HUVEC, immunofluorescence imaging, single point. P16581. normalized: neutral wells 0, TNF-alpha wells 100. activation, % at 7.58 µM. hit rate 0.37% among 260,000. AID 686992, 2013;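 active means mean E-selectin-positive cell signal at least 10% of the positive control, reached in at least 60% of replicates, without over 20% cell loss; inconclusive means no rule given, readout overlaps actives, possibly toxicity-flagged; inactive means the rest, including those meeting only one limit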
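Test system: HUVEC; input: 3,000 HUVEC/well; measured by: immunofluorescence imaging; read-out: % PE-positive cells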
DENV2 CPE – inhibitors of DENV2 cytopathic effect, primary screen, cell-based, plate reader, single concentration. DENV2-infected cells, cytopathic effect rescue. CPE inhibition, % at 9.99 µM. hit rate 1.7% among 350,000. AID 651640, 2012; in the data active means CPE inhibition above about 20%, passing the limit was not always enough; inconclusive means no clear call, values can overlap the other calls; tested in BHK-21 cells;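 further: 0% = median of neutral control wells and 100% = median of positive control wells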
C2C12 statin – suppressors of statin myotoxicity in C2C12 myotubes, primary screen, cell-based, single point, plate reader; C2C12 myotubes + simvastatin, ATP luminescence, 48 h; scaled: DMSO 0, geranylgeraniol control 100; rescue of ATP level, % at 7.49 µM; hit rate 0.78% among 330,000;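 active means mean ATP rescue above about 67%, or every replicate alone reaching that limit, limit read from the data, passing the limit was not always enough; inconclusive means no clear call, values can overlap the other calls; inactive means mean under the limit and some replicate under it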;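 further: myotubes were challenged with 10 µM simvastatin during compound exposure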
Xi reactivation – activators of inactive X chromosome reactivation, primary screen, imaging, XiGFP fibroblasts, GFP high-content imaging, set 2. XiGFP mouse fibroblasts, % GFP-positive cells imaging, 3 d; cells co-treated with 5-aza-dC sensitizer; scaled so ellipticine positive control = 100%. activation, % at 7.58 µM. hit rate 0.055% among 360,000;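 active means mean normalized replicate activation at least 10% and every replicate at or above 10%; inconclusive means only one of the two criteria met; inactive means mean below 10% and not all replicates reach 10%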;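 further: 0% = median of on-plate neutral control wells and 100% = ellipticine 6 µM median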
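Material: XiGFP fibroblasts, SV40-immortalized; Buffer or medium: DMEM containing 5-aza-dC; Compound dosing: single point; Times: 3 days compound exposure.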
PglD DTNB – C. jejuni PglD acetyltransferase inhibitors, primary screen, biochemical, DTNB colorimetric, single point; UDP-N-acetylbacillosamine N-acetyltransferase PglD (Campylobacter jejuni); purified PglD enzyme, DTNB colorimetric CoA detection; inhibition, % at 12.5 µM; hit rate 0.098% among 360,000; in the data active means inhibition above about 16%, passing the limit was not always enough; inconclusive means no clear call, values can overlap the other calls
FGF22 binding – binders of human FGF22 protein, primary screen, FGF22 synaptogenesis inhibitor project, biophysical, thermal shift, single point. recombinant FGF22 thermal shift, SYPRO orange fluorescence; percent of sucrose octasulfate shift, DMSO zero. activity (Tm shift, normalised), % at 9.99 µM. hit rate 1.5% among 340,000. AID 651658, 2012;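 active means mean Tm shift, scaled 0 neutral to 100 positive control, at about 1.3% or above, every replicate too, limit read from the data; inconclusive means no clear call, values can overlap the other calls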
Target sequence (Q9HCT0 whole entry, looked up): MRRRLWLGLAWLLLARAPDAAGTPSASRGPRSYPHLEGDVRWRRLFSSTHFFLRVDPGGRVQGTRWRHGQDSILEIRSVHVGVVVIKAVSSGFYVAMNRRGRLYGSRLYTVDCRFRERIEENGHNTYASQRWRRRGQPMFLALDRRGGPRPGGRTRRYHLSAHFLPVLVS
Starred values were filed as active, the others as inactive; ? = inconclusive; · = no result given.

SMILES	E-sel inducer	DENV2 CPE	C2C12 statin	Xi reactivation	PglD DTNB	FGF22 binding
C[C@H](CO)N1C[C@H](C)[C@H](CN(C)C(=O)Cc2ccccn2)Oc2ncc(C#CC3CCCCC3)cc2C1=O	-3	9	-7	0	1	0
O=C(Nc1ccccc1F)N1C[C@@H]2[C@H](c3ccccc31)[C@@H](CO)N2C(=O)c1ccc(F)cc1	0	-8	-10	0	1	0
CCc1ccc(NC(=O)CSc2nc3[nH]ncc3c(=O)[nH]2)cc1	·	-1	4	0	0	43*
CC(=O)c1cc(C#N)c(NCc2ccccc2)nc1C	·	0	·	0	·	0
CC(C)(C)OC(=O)[C@H](Cc1ccccc1)NC(=O)c1nc[nH]c1C(=O)NCc1ccccc1	0	·	-1	0	-3	0
O=C(Nc1ccccc1C(=O)NC(Cc1ccccc1)C(=O)NC1CCCCCC1)c1ccccc1 (configuration not stated)	·	·	119*	·	-7	·
COc1cc(C(=O)NCC(=O)OCn2nnc3ccccc3c2=O)cc(OC)c1OC	2	·	·	0	·	0
C#CCN(Cc1ccco1)C(=O)c1nnc2c3ccccc3n(S(=O)(=O)c3ccc(C)cc3)c2n1	1	25*	·	0	·	·
COc1ccc(CN(C)C[C@H]2OCCCC[C@H](C)Oc3ccc(NC(=O)Nc4c(C)noc4C)cc3C(=O)N([C@@H](C)CO)C[C@@H]2C)cc1	0	0	·	0	-1	1
COc1ccc(C(=O)C2CCCN(C(=O)c3cccs3)C2)cc1F (configuration not stated)	0	2	·	0	·	43
C[C@H]1CN([C@@H](C)CO)S(=O)(=O)c2ccc(C3=CCCC3)cc2O[C@H]1CN(C)Cc1cncnc1	0	15	3	0	0	0
O=[N+]([O-])c1ccccc1S(=O)(=O)N1CCc2ccccc2C1	·	-1	·	0	·	0
Cc1ccc2nc(NC(=O)c3ccc(N4C(=O)CCC4=O)cc3)sc2c1	1	2	·	0	·	43*
Cc1nnsc1SCCNC(=O)Nc1ccc(Cl)cc1	3	6	·	0	·	44*
CN(C)CCCNC(=O)c1ccc(Oc2ccccc2)cc1	·	-2	·	0	·	44*
O=C(C[C@@H]1C=C[C@@H](NC(=O)c2cccc(F)c2)[C@@H](CO)O1)Nc1nccs1	1	17	15	0	12	0
C[C@@H]1CN([C@@H](C)CO)C(=O)c2cc(NC(=O)Nc3ccc(C(F)(F)F)cc3)ccc2O[C@@H]1CN(C)C	0	22*	-19	-1	-1	0
Cc1ccc(CN(C)c2ccc(S(=O)(=O)N3CCCC3)cn2)cc1	·	25*	7	0	3	0
CC(=O)C1=C(c2ccccc2)NC(=O)NC1c1ccccc1 (configuration not stated)	·	2	-2	0	-3	0
COc1ccc(S(=O)(=O)Nc2ccc3c(c2)CC(=O)N([C@@H](C)CO)C[C@@H](C)[C@H](CN(C)C(=O)NC(C)C)O3)cc1	-3	35*	3	0	2	0
CCOC(=O)Cn1c(=O)oc2cc(S(=O)(=O)NC3CCCc4ccccc43)ccc21 (configuration not stated)	0	27*	-9	0	·	0
O=C(c1cc2cc([N+](=O)[O-])ccc2oc1=O)N1CCN(c2ncccn2)CC1	·	·	20	·	4	·
CCCC(=O)Nc1ccc2c(c1)OC[C@H](C)N(C(=O)c1ccccn1)C[C@@H](C)[C@H](OC)CN(C)C2=O	0	22*	10	0	2	0
CCCN1CCN(C(=O)c2ccc(Sc3ccc(C)cc3)c(NC(C)=O)c2)CC1	·	3	80*	·	·	0
C[C@@H]1CCCCO[C@H](CN(C)S(C)(=O)=O)[C@@H](C)CN([C@H](C)CO)C(=O)c2cc(NC(=O)CCC(F)(F)F)ccc2O1	0	116*	0	0	0	1
SMILES	E-sel inducer	DENV2 CPE	C2C12 statin	Xi reactivation	PglD DTNB	FGF22 binding
COc1ccc(CN(C)C[C@@H]2Oc3ccc(NS(=O)(=O)c4ccc(Cl)cc4)cc3CC(=O)N([C@@H](C)CO)C[C@@H]2C)cc1	0	-7	11	-1	-2	0
O=C(C[C@H]1CC[C@H]2NC[C@H](O)COC[C@@H]2O1)NCCc1ccccc1	0	36*	17	0	-2	0
Cc1cc(C)n(-c2nnc(Cl)c3ccccc23)n1	0	23*	·	0	·	0
CCOC(=O)C1=C(O)C(=O)N(Cc2cccnc2)C1c1ccc(C)cc1 (configuration not stated)	2	10	·	0	·	44*
C[C@H]1CN([C@@H](C)CO)C(=O)c2cc(NS(=O)(=O)c3ccccc3)ccc2O[C@H]1CN(C)S(=O)(=O)c1ccc(F)cc1	0	·	14	0	·	·
O=C(C[C@@H]1CC[C@H]2[C@@H](COC[C@H](O)CN2CC2CCCCC2)O1)NCC1CC1	0	0	-8	0	-2	0
CC(C)CC#Cc1ccc([C@H]2[C@H](CO)N3CCCCN(S(=O)(=O)Cc4ccccc4)C[C@@H]23)cc1	0	10	·	0	0	0
COc1ccccc1/C=N\NC(=O)c1ccc(COc2ccc(C)c(C)c2)o1	48*	6	·	0	·	0
CC1(C(=O)NS(=O)(=O)c2ccccc2Cl)CCN1C(=O)CC(c1ccccc1)c1ccccc1 (configuration not stated)	·	7	9	0	5	0
O=C(CCCn1c(=O)c2ccccc2n(CC(=O)N2CCN(c3ccccc3)CC2)c1=O)NCc1ccco1	43*	-3	·	·	-1	0
Cc1c(C=O)c2ccccc2n1CC(=O)NC(C)c1ccccc1 (configuration not stated)	-1	4	6	0	1	43*
